The values that follow come from ChEMBL document CHEMBL2384995, “Discovery of highly potent triazole antifungal derivatives by heterocycle-benzene bioisosteric replacement” (Eur J Med Chem, 2013).

As a reminder, the Tmax is the time at which the peak concentration occurs. In general, AUC(0-inf) refers to the area under the concentration-time curve extrapolated to infinity. Low readings indicate less exposure, high ones more exposure. One may read the Cmax as the maximum level reached in the sampled fluid or tissue. The half-life is how long it takes for the measured level to halve. A higher half-life goes with slow decline. The MIC80 is the lowest concentration that inhibits either 80% of growth or 80% of the strains tested, depending on the study.

The nature of series [1]: Tmax in Sprague-Dawley rat at 15 mg/kg, po by LC/MS/MS analysis. Type of series: ADME, organism-based. Further details: dose 15 mg/kg, route oral. The settings on record: in vivo. Summed up: (§1)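 Single oral dose of 15 mg/kg in Sprague-Dawley rats. Blood was drawn from the orbital venous plexus at several time points and plasma drug levels were quantified by LC/MS/MS, from which the pharmacokinetic parameters were obtained.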

The nature of series [2]: AUC (0 to infinity) in Sprague-Dawley rat at 15 mg/kg, po by LC/MS/MS analysis. The settings on record: plasma. Set-up: time infinity, dose 15 mg/kg, route oral. In kind it is ADME, organism-based. Summed up: as §1
The nature of series [3]: Cmax in Sprague-Dawley rat at 15 mg/kg, po by LC/MS/MS analysis. Type of series: ADME, organism-based. Further details: dose 15 mg/kg, route oral. The settings on record: in vivo. Summed up: as §1
The nature of series [4]: Half life in Sprague-Dawley rat at 15 mg/kg, po by LC/MS/MS analysis. Type of series: ADME, organism-based. Set-up: dose 15 mg/kg, route oral. The settings on record: in vivo. Summed up:
as §1

Series [5] concerns Cryptococcus neoformans. Briefly: Antifungal activity against Cryptococcus neoformans after 72 hrs by NCCLS method. In kind it is functional. Summed up:
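NCCLS serial-dilution MIC assay in 96-well plates against an ATCC or clinical yeast isolate. Test agents were taken up in DMSO and diluted serially in growth medium. Plates were held at 35 °C and growth was scored at 72 h. MIC80 is the lowest concentration reducing turbidity by at least 80% compared with the control culture.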

The subject of series [6] is Cryptococcus neoformans. Briefly: Ratio of fluconazole MIC80 to compound MIC80 for Cryptococcus neoformans. In kind it is functional.
Series [7] concerns Candida tropicalis. Briefly: Antifungal activity against Candida tropicalis after 24 hrs by NCCLS method. Type of series: functional. Summed up:
(§2)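 Broth microdilution in 96-well plates following NCCLS recommendations, using ATCC strains or clinical isolates. Compounds were dissolved in DMSO and serially diluted in growth medium. Yeast plates were incubated at 35 °C and read at 24 h. MIC80 is the lowest concentration giving turbidity of […] inhibition relative to the drug-free growth control.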

The subject of series [8] is Aspergillus fumigatus. The series is described as follows: Antifungal activity against Aspergillus fumigatus after 7 days by NCCLS method. In kind it is functional. The settings on record: 168 h. Summed up:
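Microtest-plate serial dilution per NCCLS, with the strain taken from ATCC or a clinical source. Compounds were prepared in DMSO and serially diluted in growth medium. Growth was read after 7 days. The endpoint is the lowest concentration producing ≥80% turbidity inhibition versus the untreated growth control.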

Series [9] deals with Trichophyton rubrum. Briefly: Antifungal activity against Trichophyton rubrum by NCCLS method. In kind it is functional. Summed up:
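Dermatophyte MIC by NCCLS broth serial dilution in 96-well plates, using an ATCC or clinical isolate. DMSO solutions were serially diluted in growth medium and incubated at 28 °C.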

For series [10], the system named is Trichophyton rubrum. The series is described as follows: Ratio of fluconazole MIC80 to compound MIC80 for Trichophyton rubrum. In kind it is functional.
The subject of series [11] is Candida albicans. Briefly: Antifungal activity against Candida albicans after 24 hrs by NCCLS method. Type of series: functional. Summed up: as §2
Where [12] appears, read: Cryptococcus neoformans, 72 h, read-out: MIC80.
The mark [13] stands for this setting: Candida albicans, 24 h, read-out: MIC80.

Values after ≈ are worked out from the molar mass of the structure shown. A value given as a limit tells only on which side of the number the result lay.

For the molecule `CN(Cc1ccc(I)cc1)CC(O)(Cn1cncn1)c1ccc(F)cc1F` (stereo not drawn), the Tmax in series [1] turned out to be 0.9 h. The AUC(0-inf) in [2] was 0.546 µg·h/mL. Also, the Cmax in series [3] was found to be 0.297 µg/mL. The same molecule gave a half-life in series [4] of 1.38 h.

On to `OC(CN1CCN(Cc2nc3ccccc3s2)CC1)(Cn1cncn1)c1ccc(F)cc1F` (racemic), for which the MIC80 was 0.016 mg/L (≈ 0.034 µM) in series [5]; 0.004 mg/L (≈ 0.0085 µM) in [7]; 64 mg/L (≈ 136 µM) in series [8]; 0.0625 mg/L (≈ 0.133 µM) in series [9]; 0.016 mg/L (≈ 0.034 µM) in series [11]. Also, the Ratio in series [6] was determined as 125; in [10] it was 16. In [1], the time of peak concentration (Tmax) was determined as 0.8 h. This molecule also displayed an AUC(0-inf) in series [2] of 1.42 µg·h/mL. Moreover, the peak level in series [3] (Cmax) was 0.508 µg/mL. Besides, the half-life in [4] is 1.27 h.

In the case of `CN(Cc1cccs1)CC(O)(Cn1cncn1)c1ccc(F)cc1F` (racemic), the MIC80 in [5] (setting [12]) was found to be 0.016 mg/L (≈ 0.0439 µM); in [7], 0.125 mg/L (≈ 0.343 µM); in [8], 16 mg/L (≈ 43.9 µM); in [9] it was 1 mg/L (≈ 2.74 µM); in series [11] (setting [13]) it was 1 mg/L (≈ 2.74 µM). In addition, in [6], the Ratio was 125.

For `CN(Cc1ccco1)CC(O)(Cn1cncn1)c1ccc(F)cc1F` (racemic), the MIC80 in [5] (setting [12]) is 0.0625 mg/L (≈ 0.179 µM); in [7] it was 0.016 mg/L (≈ 0.0459 µM); in [8], 64 mg/L (≈ 184 µM); in series [9] it was 1 mg/L (≈ 2.87 µM); in series [11] (setting [13]) it was 0.0625 mg/L (≈ 0.179 µM). In addition, in series [6], the Ratio came to 32.

For the molecule `CN(Cc1ccc2ccccc2n1)CC(O)(Cn1cncn1)c1ccc(F)cc1F` (racemic), the MIC80 in [5] (setting [12]) is 0.25 mg/L (≈ 0.611 µM); in [7] it was 1 mg/L (≈ 2.44 µM); in series [8] it was above 64 mg/L; in series [9], 4 mg/L (≈ 9.77 µM); in series [11] (setting [13]), 4 mg/L (≈ 9.77 µM). Also, the Ratio in series [6] was determined as 8.

Take `CN(Cc1ccccn1)CC(O)(Cn1cncn1)c1ccc(F)cc1F` (racemic): the MIC80 is 0.25 mg/L (≈ 0.696 µM) in series [5] (setting [12]); 0.0625 mg/L (≈ 0.174 µM) in [7]; above 64 mg/L in series [8]; 4 mg/L (≈ 11.1 µM) in [9]; 1 mg/L (≈ 2.78 µM) in [11] (setting [13]). Besides, in series [6], the Ratio came to 8.

Take `CN(Cc1nc2ccccc2[nH]1)CC(O)(Cn1cncn1)c1ccc(F)cc1F` (racemic): the MIC80 in series [5] (setting [12]) was 16 mg/L (≈ 40.2 µM); in [7], 0.25 mg/L (≈ 0.627 µM); in series [8], above 64 mg/L; in series [9], above 64 mg/L; in series [11] (setting [13]) it was 4 mg/L (≈ 10 µM).

For `OC(CN1CCN(Cc2cccs2)CC1)(Cn1cncn1)c1ccc(F)cc1F` (racemic), the MIC80 in [5] (setting [12]) stood at 0.25 mg/L (≈ 0.596 µM); in [7], 0.016 mg/L (≈ 0.0381 µM); in [8] it was 16 mg/L (≈ 38.1 µM); in series [9], 4 mg/L (≈ 9.54 µM); in series [11] (setting [13]), 0.0625 mg/L (≈ 0.149 µM). Besides, the Ratio in [6] turned out to be 8.

On to `OC(CN1CCN(Cc2ccc3ccccc3n2)CC1)(Cn1cncn1)c1ccc(F)cc1F` (racemic), for which the MIC80 was 0.0625 mg/L (≈ 0.135 µM) in series [5] (setting [12]); 0.016 mg/L (≈ 0.0344 µM) in series [7]; 2 mg/L (≈ 4.31 µM) in series [8]; 0.25 mg/L (≈ 0.538 µM) in series [9]; 1 mg/L (≈ 2.15 µM) in series [11] (setting [13]). Also, the Ratio in [6] was 32.

Turning to `OC(CN1CCN(Cc2ccccn2)CC1)(Cn1cncn1)c1ccc(F)cc1F` (racemic), the MIC80 amounted to 1 mg/L (≈ 2.41 µM) in series [5] (setting [12]); 1 mg/L (≈ 2.41 µM) in [7]; 16 mg/L (≈ 38.6 µM) in series [8]; 1 mg/L (≈ 2.41 µM) in series [9]; 0.0625 mg/L (≈ 0.151 µM) in series [11] (setting [13]). Further, the Ratio in [6] worked out at 2.

On to `OC(CN1CCN(Cc2nc3ccccc3[nH]2)CC1)(Cn1cncn1)c1ccc(F)cc1F` (racemic), for which the MIC80 in [5] (setting [12]) is 16 mg/L (≈ 35.3 µM); in [7], 1 mg/L (≈ 2.21 µM); in series [8] it was above 64 mg/L; in series [9] it was 64 mg/L (≈ 141 µM); in [11] (setting [13]), 4 mg/L (≈ 8.82 µM).

For the molecule `OC(CN1CCN(Cc2nc3ccccc3o2)CC1)(Cn1cncn1)c1ccc(F)cc1F` (racemic), the MIC80 in [5] (setting [12]) is 0.0625 mg/L (≈ 0.138 µM); in series [7], 0.004 mg/L (≈ 0.0088 µM); in series [8], 0.25 mg/L (≈ 0.55 µM); in series [9], 0.25 mg/L (≈ 0.55 µM); in [11] (setting [13]), 0.0625 mg/L (≈ 0.138 µM). Besides, the values for the Ratio in series [6] and in [10] were 32 and 4, respectively.

Take `OC(CN1CCN(Cc2nc3ccccc3s2)CC1)(Cn1cncn1)c1ccc(F)cc1F` (single isomer, unassigned; (+)): the MIC80 in series [5] and in [11] was 0.0625 mg/L (≈ 0.133 µM) each time.

Turning to `OC(CN1CCN(Cc2nc3ccccc3s2)CC1)(Cn1cncn1)c1ccc(F)cc1F` (stereo in doubt; (-)-8f), the MIC80 in series [5] and in series [11] was below 0.016 mg/L in each case.

For `OC(Cn1cncn1)(Cn1cncn1)c1ccc(F)cc1F` [FLUCONAZOLE], the MIC80 in series [5] (setting [12]) is 2 mg/L (≈ 6.53 µM); in [7], 4 mg/L (≈ 13.1 µM); in series [8], above 64 mg/L; in series [9] it was 1 mg/L (≈ 3.27 µM); in [11] (setting [13]) it was 0.25 mg/L (≈ 0.816 µM).
